Experimental data as given in the M2OR odorant receptor database.

How the values were obtained:
Details in all cases: stereoisomer not certain
UniProt Q7TRX0 = biological target: T1, UniProt Q7TRX0
T1 sequence (whole entry): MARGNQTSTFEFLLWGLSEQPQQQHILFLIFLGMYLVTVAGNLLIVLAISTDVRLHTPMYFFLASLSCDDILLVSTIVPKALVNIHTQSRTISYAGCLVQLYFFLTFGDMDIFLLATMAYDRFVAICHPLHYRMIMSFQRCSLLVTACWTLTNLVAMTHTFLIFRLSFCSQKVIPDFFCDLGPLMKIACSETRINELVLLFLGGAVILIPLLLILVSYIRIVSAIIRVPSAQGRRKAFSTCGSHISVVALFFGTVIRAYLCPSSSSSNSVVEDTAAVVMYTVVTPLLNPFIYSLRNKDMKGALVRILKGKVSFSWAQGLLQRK
Procedure, shortened: (§1)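 Transient luciferase assays in mammalian cell lines were common, though methods varied by source. The values come from published papers and their supplementary material, with extra details from the original authors when needed. Responsive refers to a measured signal the original authors judged statistically different from baseline, and non-responsive (inactive) to the remainder.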

UniProt Q8VF43 = biological target: T2, UniProt Q8VF43
T2 sequence (whole entry): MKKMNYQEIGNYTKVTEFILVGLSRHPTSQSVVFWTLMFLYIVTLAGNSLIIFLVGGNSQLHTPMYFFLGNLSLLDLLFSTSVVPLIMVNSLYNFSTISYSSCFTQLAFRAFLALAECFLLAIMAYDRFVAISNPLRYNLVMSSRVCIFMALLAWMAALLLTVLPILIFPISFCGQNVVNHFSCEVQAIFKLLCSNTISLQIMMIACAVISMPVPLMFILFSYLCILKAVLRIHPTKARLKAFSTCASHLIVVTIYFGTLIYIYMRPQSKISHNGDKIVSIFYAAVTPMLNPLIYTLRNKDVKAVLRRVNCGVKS
Procedure, shortened: as §1

UniProt Q8VF52 = biological target: T3, UniProt Q8VF52
T3 sequence (whole entry): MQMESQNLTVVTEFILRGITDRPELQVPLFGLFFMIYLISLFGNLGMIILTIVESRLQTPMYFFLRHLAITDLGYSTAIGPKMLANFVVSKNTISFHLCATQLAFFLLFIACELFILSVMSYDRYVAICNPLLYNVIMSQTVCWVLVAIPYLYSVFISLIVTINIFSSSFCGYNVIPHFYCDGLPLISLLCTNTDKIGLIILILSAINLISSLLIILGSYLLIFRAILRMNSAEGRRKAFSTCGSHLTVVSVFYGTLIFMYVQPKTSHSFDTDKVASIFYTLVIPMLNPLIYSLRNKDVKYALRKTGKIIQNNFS
Procedure, shortened: as §1

UniProt Q8VFM8 = biological target: T4, UniProt Q8VFM8
T4 sequence (whole entry): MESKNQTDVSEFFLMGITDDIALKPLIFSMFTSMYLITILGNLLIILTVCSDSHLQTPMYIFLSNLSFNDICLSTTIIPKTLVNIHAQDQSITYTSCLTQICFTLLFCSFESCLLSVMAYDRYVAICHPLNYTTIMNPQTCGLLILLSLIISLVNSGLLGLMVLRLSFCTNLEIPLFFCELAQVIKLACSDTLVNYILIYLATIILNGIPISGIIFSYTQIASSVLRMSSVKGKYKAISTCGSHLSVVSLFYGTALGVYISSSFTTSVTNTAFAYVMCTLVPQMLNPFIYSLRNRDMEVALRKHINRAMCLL
Procedure, shortened: as §1

UniProt Q8VFP5 = biological target: T5, UniProt Q8VFP5
T5 sequence (whole entry): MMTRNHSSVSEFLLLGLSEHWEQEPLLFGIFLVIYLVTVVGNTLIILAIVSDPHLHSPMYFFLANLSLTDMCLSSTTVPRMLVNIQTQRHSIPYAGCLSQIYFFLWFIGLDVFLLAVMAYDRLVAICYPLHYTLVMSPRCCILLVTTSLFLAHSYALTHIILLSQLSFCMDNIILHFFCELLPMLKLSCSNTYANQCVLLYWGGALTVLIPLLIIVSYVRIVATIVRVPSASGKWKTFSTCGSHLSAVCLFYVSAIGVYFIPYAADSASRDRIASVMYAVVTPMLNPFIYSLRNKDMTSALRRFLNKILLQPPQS
Procedure, shortened: as §1

UniProt Q8VG01 = biological target: T6, UniProt Q8VG01
T6 sequence (whole entry): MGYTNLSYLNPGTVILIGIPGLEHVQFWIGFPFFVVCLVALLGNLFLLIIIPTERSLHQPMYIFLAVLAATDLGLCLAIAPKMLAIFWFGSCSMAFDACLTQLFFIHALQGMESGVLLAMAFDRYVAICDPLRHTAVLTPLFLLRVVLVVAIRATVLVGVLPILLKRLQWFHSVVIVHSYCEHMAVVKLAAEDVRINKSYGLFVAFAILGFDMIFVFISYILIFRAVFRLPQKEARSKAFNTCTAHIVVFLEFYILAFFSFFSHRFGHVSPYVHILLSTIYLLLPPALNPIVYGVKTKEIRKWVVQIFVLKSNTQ
Procedure, shortened: as §1

UniProt Q8VG27 = biological target: T7, UniProt Q8VG27
T7 sequence (whole entry): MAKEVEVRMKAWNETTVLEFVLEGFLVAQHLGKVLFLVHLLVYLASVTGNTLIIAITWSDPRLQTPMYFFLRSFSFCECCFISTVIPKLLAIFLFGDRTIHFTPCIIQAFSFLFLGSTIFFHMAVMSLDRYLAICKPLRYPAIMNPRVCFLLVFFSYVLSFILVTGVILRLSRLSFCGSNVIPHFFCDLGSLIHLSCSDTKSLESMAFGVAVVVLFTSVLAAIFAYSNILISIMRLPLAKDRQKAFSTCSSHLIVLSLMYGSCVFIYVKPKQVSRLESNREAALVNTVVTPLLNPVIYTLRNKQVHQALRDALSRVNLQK
Procedure, shortened: as §1

UniProt Q7TRN9 = biological target: UniProt Q7TRN9
Chain of UniProt Q7TRN9 (Q7TRN9 as listed by the source): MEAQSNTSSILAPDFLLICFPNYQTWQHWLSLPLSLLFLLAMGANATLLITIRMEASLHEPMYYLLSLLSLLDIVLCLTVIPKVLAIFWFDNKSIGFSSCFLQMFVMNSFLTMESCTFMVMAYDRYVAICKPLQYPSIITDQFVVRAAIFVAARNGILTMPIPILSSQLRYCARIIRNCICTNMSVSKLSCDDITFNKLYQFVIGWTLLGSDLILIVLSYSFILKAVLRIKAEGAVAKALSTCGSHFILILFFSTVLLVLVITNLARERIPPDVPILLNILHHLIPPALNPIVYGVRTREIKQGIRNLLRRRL
Procedure, shortened: as §1

UniProt Q7TRR8 = biological target: UniProt Q7TRR8
Chain of UniProt Q7TRR8 (Q7TRR8 as listed by the source): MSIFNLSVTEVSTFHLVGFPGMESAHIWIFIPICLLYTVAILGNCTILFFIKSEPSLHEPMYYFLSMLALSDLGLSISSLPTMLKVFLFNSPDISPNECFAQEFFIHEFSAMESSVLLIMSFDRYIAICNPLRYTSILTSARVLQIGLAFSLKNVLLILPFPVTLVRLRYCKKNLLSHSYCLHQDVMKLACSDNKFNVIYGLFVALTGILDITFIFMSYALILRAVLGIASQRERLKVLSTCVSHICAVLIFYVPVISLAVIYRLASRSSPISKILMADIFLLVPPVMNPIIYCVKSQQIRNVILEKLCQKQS
Procedure, shortened: as §1

UniProt Q8VF06 = biological target: UniProt Q8VF06
Chain of UniProt Q8VF06 (Q8VF06 as listed by the source): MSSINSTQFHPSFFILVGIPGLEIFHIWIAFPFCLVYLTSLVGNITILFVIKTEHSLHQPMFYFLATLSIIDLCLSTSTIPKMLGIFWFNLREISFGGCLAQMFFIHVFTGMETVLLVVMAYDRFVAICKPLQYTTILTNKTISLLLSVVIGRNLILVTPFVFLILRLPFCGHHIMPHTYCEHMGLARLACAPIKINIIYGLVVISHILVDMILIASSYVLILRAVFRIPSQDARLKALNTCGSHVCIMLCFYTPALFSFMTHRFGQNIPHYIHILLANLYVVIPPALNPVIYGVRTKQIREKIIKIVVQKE
Procedure, shortened: as §1

UniProt Q8VG28 = biological target: UniProt Q8VG28
Chain of UniProt Q8VG28 (Q8VG28 as listed by the source): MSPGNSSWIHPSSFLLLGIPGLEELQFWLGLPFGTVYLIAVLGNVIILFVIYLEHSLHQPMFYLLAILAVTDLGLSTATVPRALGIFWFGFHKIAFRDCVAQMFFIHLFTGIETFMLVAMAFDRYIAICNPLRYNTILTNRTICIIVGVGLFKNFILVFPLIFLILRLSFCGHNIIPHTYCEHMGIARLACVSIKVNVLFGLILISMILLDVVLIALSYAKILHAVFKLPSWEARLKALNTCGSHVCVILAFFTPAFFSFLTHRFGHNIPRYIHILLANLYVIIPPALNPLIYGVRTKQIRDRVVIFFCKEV
Procedure, shortened: as §1
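Further: active if original authors judged signal statistically different from baseline.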

Structure (SMILES) | odorant receptor agonist call (UniProt Q7TRX0) | odorant receptor agonist call (UniProt Q8VF43) | odorant receptor agonist call (UniProt Q8VF52) | odorant receptor agonist call (UniProt Q8VFM8) | odorant receptor agonist call (UniProt Q8VFP5) | odorant receptor agonist call (UniProt Q8VG01) | odorant receptor agonist call (UniProt Q8VG27) | odorant receptor agonist call (UniProt Q7TRN9) | odorant receptor agonist call (UniProt Q7TRR8) | odorant receptor agonist call (UniProt Q8VF06) | odorant receptor agonist call (UniProt Q8VG28)
CCCCC(Br)C(=O)O (configuration not stated) | inactive | inactive | inactive | inactive | inactive | inactive | inactive |  |  |  | 
Oc1ccccc1Br | inactive | inactive | inactive | inactive | inactive | inactive | inactive |  |  |  | 
Cc1ccc(OC(=O)Cc2ccccc2)cc1 | inactive | inactive | inactive | inactive | inactive | inactive | inactive |  |  |  | 
O=C(O)CCCCCCCBr |  |  |  |  |  |  |  | active | inactive | inactive | active
O=Cc1ccc2c(c1)OCO2 | inactive | inactive | inactive | inactive | inactive | inactive | inactive |  |  |  | 
